The text below walks through data of ChEMBL document CHEMBL5036342, “Indomethacin-based PROTACs as pan-coronavirus antiviral agents” (Eur J Med Chem, 2021).

Data set [1] deals with SARS-CoV-2. The experiment in a line: Antiviral activity against SARS-COV2/Padova/2020 infected in African green monkey Vero E6 cells assessed as inhibition of plaque formation measured after 3 days by Plaque reduction assay. The class given is functional, organism-based. Particulars: Severe acute respiratory syndrome coronavirus 2, Padova/2020, Vero C1008, 72 h. In general terms: In a plaque reduction assay, fewer plaques than in the control indicate reduced infectivity or spread.

Data set [2] relates to SARS-CoV-2. As to the kind of experiment: Antiviral activity against SARS-CoV-2/NL/2020 infected in African green monkey Vero E6 cells assessed as inhibition of plaque formation measured after 3 days by Plaque reduction assay. It is filed as functional, organism-based. The conditions noted are these: Severe acute respiratory syndrome coronavirus 2, NL/2020, Vero C1008, 72 h.

For data set [3], the system named is Vero C1008. The experiment in a line: Cytotoxicity against African green monkey Vero E6 cells assessed as reduction of cell viability measured after 72 hrs by MTT assay. The class given is cell-based. The conditions noted are these: chlorocebus sabaeus, vero c1008, 72 h. The method, boiled down:
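Uninfected Vero E6 cells were exposed to compound for 72 h and viability read by MTT. CC50 is the concentration reducing viability by 50%.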
For orientation: Formazan colour is commonly taken as a measure of viable cells.

Data set [4] can be described thus: Selectivity index, ratio of CC50 for cytotoxicity against African green monkey Vero E6 cells to EC50 for antiviral activity against SARS-COV2/Padova/2020 infected in African green monkey Vero E6 cells. It is filed as toxicity, cell-based, Vero C1008. Particulars: read-out: Ratio CC50/EC50.
A short description of data set [5]: Selectivity index, ratio of CC50 for cytotoxicity against African green monkey Vero E6 cells to EC50 for antiviral activity against SARS-COV2/NL/2020 infected in African green monkey Vero E6 cells. The class given is toxicity, cell-based, Vero C1008. The conditions noted are these: read-out: Ratio CC50/EC50.
The subject of data set [6] is Human coronavirus OC43. As to the kind of experiment: Antiviral activity against Human coronavirus OC43 infected in human MRC5 cells assessed as inhibition of plaque formation measured after 3 days by Plaque reduction assay. The class given is functional, cell-based. Particulars: Betacoronavirus 1, MRC5, 72 h. The method in brief:
(§1)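 MRC-5 cells were seeded at 6×10^4 per well and infected the next day with 80 PFU per well. After the inoculum was removed, the overlay held graded compound concentrations, 3% FBS and 0.6% methylcellulose. Monolayers were fixed and stained after 3 days, and plaques counted. EC50 is the concentration giving 50% plaque inhibition, with 95% profile-likelihood CI. n = 3 independent experiments in duplicate.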

The test system of data set [7] is Human coronavirus 229E. As to the kind of experiment: Antiviral activity against Human coronavirus 229E infected in human MRC5 cells assessed as inhibition of plaque formation measured after 3 days by Plaque reduction assay. The class given is functional, organism-based. The conditions noted are these: MRC5, 72 h. The method, boiled down: as §1
Data set [8] relates to MRC5. As to the kind of experiment: Cytotoxicity against human MRC5 cells assessed as reduction in cell viability measured after 72 hrs by MTT assay. The class given is cell-based. Particulars: mrc5, 72 h. The method, boiled down:
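MRC-5 cells were exposed to compound for 72 h and viability read by MTT. CC50 is the concentration reducing viability by 50%.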

The subject of data set [9] is SARS-CoV-2. As to the kind of experiment: Antiviral activity against SARS-CoV-2 infected in African green monkey Vero E6 cells assessed as reduction in virus induced cytopathic effect measured after 4 days by MTT assay. It is filed as functional, organism-based. Particulars: Severe acute respiratory syndrome coronavirus 2, Vero C1008, 96 h.
The subject of data set [10] is Canine coronavirus. As to the kind of experiment: Antiviral activity against Canine coronavirus infected in dog A-72 cells assessed as inhibition of viral replication. The class given is functional, cell-based. The conditions noted are these: Alphacoronavirus 1, A-72.
Data set [11] relates to SARS-CoV. The experiment in a line: Antiviral activity against SARS-CoV infected in African green monkey Vero E6 cells assessed as inhibition of viral replication. Particulars: Severe acute respiratory syndrome-related coronavirus, Vero C1008. It is filed as functional, organism-based.
A short description of data set [12]: Cytotoxicity against African green monkey Vero E6 cells infected with SARS-CoV-2 assessed as reduction of cell viability measured after 48 hrs by MTT assay. The conditions noted are these: chlorocebus sabaeus. It is filed as cell-based, Vero C1008.

Take `COc1ccc2c(c1)c(CC(=O)NCCCCC(=O)N[C@H](C(=O)N1C[C@H](O)C[C@H]1C(=O)N[C@@H](C)c1ccc(-c3scnc3C)cc1)C(C)(C)C)c(C)n2C(=O)c1ccc(Cl)cc1`: the EC50 in [1] and in data set [2] was > 50 µM each time. Also, the CC50 in data set [3] was > 200 µM. Further, the selectivity ratio in [4] and in data set [5] was > 4 in each case.

Turning to `COc1ccc2c(c1)c(CC(=O)NCCN1CCN(C(=O)CCC(=O)N[C@H](C(=O)N3C[C@H](O)C[C@H]3C(=O)N[C@@H](C)c3ccc(-c4scnc4C)cc3)C(C)(C)C)CC1)c(C)n2C(=O)c1ccc(Cl)cc1`, the EC50 in data set [1] stood at 29.8 µM; in [2], 21.5 µM; in data set [6], 2.5 µM; in data set [7] it was 3.2 µM. Also, the CC50 in [3] is > 250 µM; in [8], 238 µM. In addition, the selectivity ratio in data set [4] was > 8; in data set [5], > 12.

Take `COc1ccc2c(c1)c(CC(=O)NCCOCCOCC(=O)N[C@H](C(=O)N1C[C@H](O)C[C@H]1C(=O)N[C@@H](C)c1ccc(-c3scnc3C)cc1)C(C)(C)C)c(C)n2C(=O)c1ccc(Cl)cc1`: the EC50 in data set [1] and in data set [2] was > 50 µM each time. The CC50 in data set [3] is > 200 µM. The selectivity ratio in data set [4] and in data set [5] was > 4 in each case.

Regarding `COc1ccc2c(c1)c(CC(=O)NCCCCCCC(=O)N[C@H](C(=O)N1C[C@H](O)C[C@H]1C(=O)N[C@@H](C)c1ccc(-c3scnc3C)cc1)C(C)(C)C)c(C)n2C(=O)c1ccc(Cl)cc1`, the EC50 in data set [1] is 25.4 µM; in data set [2], 18.1 µM; in data set [6], 4.7 µM; in [7], 36.5 µM. For the same compound, the figures for the CC50 in data set [3] and in data set [8] were > 200 µM and > 250 µM, respectively. Also, the selectivity ratio in [4] is > 8; in [5] it was > 11.

`COc1ccc2c(c1)c(CC(=O)O)c(C)n2C(=O)c1ccc(Cl)cc1` [INDOMETHACIN]: the EC50 is > 400 µM in [9] and 94.9 µM in data set [2]. Moreover, the results for the IC50 in data set [10] and in data set [11] were 5 µM and 50 µM, respectively. Moreover, the LC50 in data set [10] (read-out: LD50 (the source's name)) was determined as 550 µM. The CC50 in [3] is > 500 µM. Also, the selectivity ratio in [5] was > 5. Besides, the CC50 at 48 h in [12] is > 100 µM.

For the compound `CCC(CC)COC(=O)[C@H](C)N[P@](=O)(OC[C@H]1O[C@@](C#N)(c2ccc3c(N)ncnn23)[C@H](O)[C@@H]1O)Oc1ccccc1` [REMDESIVIR], the values for the EC50 in data set [1] and in data set [2] were 0.25 µM and 0.15 µM, respectively. Besides, the CC50 in data set [3] was determined as 373 µM. Moreover, the selectivity ratio in data set [4] worked out at 1490; in data set [5] it was 2490.

For orientation: EC50 means the concentration that produces a half-maximal response. In general, CC50 refers to the concentration that lowers cell viability or growth by half. In general, IC50 refers to the concentration needed to halve the response being measured.
